{"source": "ChEMBL document CHEMBL1149042", "about": "“Antihypertensive activity of 6-O-galloyl-D-glucose, a phenolic glycoside from Sapium sebiferum” (1994)", "key": {"Rattus norvegicus [1]": {"tested_on": "Rattus norvegicus", "assay": "Antihypertensive activity in iv dosed SHR rat assessed as reduction in pentobarbitol-induced increase in blood pressure", "type": "functional, organism-based"}, "Rattus norvegicus [2]": {"tested_on": "Rattus norvegicus", "assay": "Antihypertensive activity in SHR rat assessed as changes in tail arterial mean blood pressure at 1 mg/kg, iv", "type": "functional, Artery", "in_short": "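Conscious SHR (250–280 g) with systemic pressure above 180 mm Hg, given a single bolus in Locke-Ringer solution into the cannulated femoral vein over 20 sec. Tail arterial mean pressure was taken by indirect tail-cuff with a photoelectric pulse sensor at 28 ± 1° without pre-warming, at 10-min intervals. Controls received vehicle.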"}, "Rattus norvegicus [3]": {"tested_on": "Rattus norvegicus", "assay": "Antihypertensive activity in SHR rat assessed as changes in tail arterial mean blood pressure at 5 mg/kg, iv", "type": "functional, Artery", "in_short": "(§1)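 SHR rats (250–280 g) with systemic pressure above 180 mm Hg were used. Compound in Locke-Ringer solution was given as a single iv bolus over 20 sec into a cannulated femoral vein. Pressure was read by indirect tail-cuff with a photoelectric pulse sensor at 28 °C without pre-warming, every 10 min, versus pre-dose control. Controls received vehicle. Activity required a significant fall lasting at least 30 min.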"}, "Rattus norvegicus [4]": {"tested_on": "Rattus norvegicus", "assay": "Antihypertensive activity in iv dosed SHR rat assessed as changes in tail arterial mean blood pressure relative to control", "type": "functional, organism-based", "conditions": "Artery", "in_short": "as §1"}, "Rattus norvegicus [5]": {"tested_on": "Rattus norvegicus", "assay": "Antihypertensive activity in SHR rat assessed as reversible inhibition of pentobarbitol-induced increase in blood pressure at 20 mg/kg after 2 hrs", "type": "functional, organism-based", "parameters": "dose 20 mg/kg", "in_short": "as §1"}, "Rattus norvegicus [6]": {"tested_on": "Rattus norvegicus", "assay": "Antihypertensive activity in SHR rat assessed as reduction in pentobarbitol-induced increase in blood pressure at 0.1 mg/kg, iv", "type": "functional", "in_short": "as §1"}, "Rattus norvegicus [7]": {"tested_on": "Rattus norvegicus", "assay": "Inhibition of noradrenaline release in sham operated anesthetized SHR rat plasma at 15 mg/kg, iv after 20 mins", "type": "functional", "in_short": "(§2)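 Plasma was sampled 20 min after a single iv bolus in anaesthetized adrenalectomized rats (bilateral, dorsal approach under ether, 24 h recovery) or sham-operated SHR. Blood (2 ml) came from the optic sinus under ether and was spun at 5,000 × g for 10 min at 4°. Plasma (200 μl) received 20 ng DHBA internal standard and was adsorbed onto alumina with 30 min shaking. Vehicle-treated rats were controls, n=8, mean ± S.D.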"}, "Rattus norvegicus [8]": {"tested_on": "Rattus norvegicus", "assay": "Vasorelaxation activity in SHR rat assessed as reduction of Bay-K 8644-induced mean arterial blood pressure at 5 mg/kg, iv after 20 mins", "type": "functional"}, "Rattus norvegicus [9]": {"tested_on": "Rattus norvegicus", "assay": "Inhibition of noradrenaline release in adrenalectomized anesthetized SHR rat plasma at 15 mg/kg, iv after 20 mins", "type": "functional", "in_short": "as §2"}, "Rattus norvegicus [10]": {"tested_on": "Rattus norvegicus", "assay": "Inhibition of noradrenaline release in sham operated anesthetized SHR rat plasma at 10 mg/kg, iv after 20 mins", "type": "functional", "in_short": "as §2"}, "Rattus norvegicus [11]": {"tested_on": "Rattus norvegicus", "assay": "Antihypertensive activity in sham operated anesthetized SHR rat assessed as reduction of mean blood pressure at 1 mg/kg, iv", "type": "functional", "in_short": "(§3)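 Anaesthetized SHR given a single iv bolus. For adrenalectomized rats, bilateral adrenalectomy was done by dorsal approach under ether, with 24 h recovery before use. Sham-operated rats served as controls. Mean arterial pressure was recorded against vehicle-treated controls. Values are mean ± S.D. of 8 animals, and significance was tested by Dunnett's t-test.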"}, "Rattus norvegicus [12]": {"tested_on": "Rattus norvegicus", "assay": "Antihypertensive activity in adrenalectomized anesthetized SHR rat assessed as reduction of mean blood pressure at 5 mg/kg, iv", "type": "functional", "in_short": "as §3"}, "Rattus norvegicus [13]": {"tested_on": "Rattus norvegicus", "assay": "Inhibition of noradrenaline release in adrenalectomized anesthetized SHR rat plasma at 10 mg/kg, iv after 20 mins", "type": "functional", "in_short": "as §2"}, "Rattus norvegicus [14]": {"tested_on": "Rattus norvegicus", "assay": "Inhibition of noradrenaline release in sham operated anesthetized SHR rat plasma at 5 mg/kg, iv after 20 mins", "type": "functional", "in_short": "as §2"}, "Rattus norvegicus [15]": {"tested_on": "Rattus norvegicus", "assay": "Inhibition of noradrenaline release in adrenalectomized anesthetized SHR rat plasma at 5 mg/kg, iv after 20 mins", "type": "functional", "in_short": "as §2"}, "Rattus norvegicus [16]": {"tested_on": "Rattus norvegicus", "assay": "Vasorelaxation activity in anesthetized normotensive rat assessed as reduction of Bay-K 8644-induced mean arterial blood pressure at 15 mg/kg, iv after 20 mins"}, "Rattus norvegicus [17]": {"tested_on": "Rattus norvegicus", "assay": "Antihypertensive activity in adrenalectomized anesthetized SHR rat assessed as reduction of mean blood pressure at 15 mg/kg, iv", "type": "functional", "in_short": "as §3"}, "Rattus norvegicus [18]": {"tested_on": "Rattus norvegicus", "assay": "Antihypertensive activity in adrenalectomized anesthetized SHR rat assessed as reduction of mean blood pressure at 10 mg/kg, iv", "type": "functional", "in_short": "as §3"}, "Rattus norvegicus [19]": {"tested_on": "Rattus norvegicus", "assay": "Inhibition of noradrenaline release in sham operated anesthetized SHR rat plasma at 1 mg/kg, iv after 20 mins", "type": "functional", "in_short": "as §2"}, "Rattus norvegicus [20]": {"tested_on": "Rattus norvegicus", "assay": "Vasorelaxation activity in SHR rat assessed as reduction of methoxamine-induced mean arterial blood pressure at 10 mg/kg, iv after 20 mins", "type": "functional"}, "Rattus norvegicus [21]": {"tested_on": "Rattus norvegicus", "assay": "Inhibition of noradrenaline release in adrenalectomized anesthetized SHR rat plasma at 1 mg/kg, iv after 20 mins", "type": "functional", "in_short": "as §2"}, "Rattus norvegicus [22]": {"tested_on": "Rattus norvegicus", "assay": "Vasorelaxation activity in SHR rat assessed as reduction of methoxamine-induced mean arterial blood pressure at 15 mg/kg, iv after 20 mins", "type": "functional"}, "Rattus norvegicus [23]": {"tested_on": "Rattus norvegicus", "assay": "Antihypertensive activity in sham operated anesthetized SHR rat assessed as reduction of mean blood pressure at 15 mg/kg, iv", "type": "functional", "in_short": "as §3"}, "Rattus norvegicus [24]": {"tested_on": "Rattus norvegicus", "assay": "Vasorelaxation activity in anesthetized normotensive rat assessed as reduction of Bay-K 8644-induced mean arterial blood pressure at 10 mg/kg, iv after 20 mins"}, "Rattus norvegicus [25]": {"tested_on": "Rattus norvegicus", "assay": "Antihypertensive activity in adrenalectomized anesthetized SHR rat assessed as reduction of mean blood pressure at 1 mg/kg, iv", "type": "functional", "in_short": "as §3"}, "Rattus norvegicus [26]": {"tested_on": "Rattus norvegicus", "assay": "Antihypertensive activity in sham operated anesthetized SHR rat assessed as reduction of mean blood pressure at 10 mg/kg, iv", "type": "functional", "in_short": "as §3"}, "Rattus norvegicus [27]": {"tested_on": "Rattus norvegicus", "assay": "Antihypertensive activity in sham operated anesthetized SHR rat assessed as reduction of mean blood pressure at 5 mg/kg, iv", "type": "functional", "in_short": "as §3"}, "Rattus norvegicus [28]": {"tested_on": "Rattus norvegicus", "assay": "Vasorelaxation activity in SHR rat assessed as reduction of methoxamine-induced mean arterial blood pressure at 5 mg/kg, iv after 20 mins", "type": "functional"}}, "note": "Active and inactive are the calls of the source. The calls are words filed in the database; no cut-off is given here.", "data": [{"smiles": "O=C(OC[C@H]1O[C@@H](O)[C@H](O)[C@@H](O)[C@@H]1O)c1cc(O)c(O)c(O)c1", "values": [{"measurement": "Activity", "setting": "Rattus norvegicus [1]", "result": "Active"}, {"measurement": "Activity", "setting": "Rattus norvegicus [2]", "result": 17.3, "unit": "mmHg"}, {"measurement": "Activity", "setting": "Rattus norvegicus [3]", "result": 29.6, "unit": "mmHg"}, {"measurement": "Activity", "setting": "Rattus norvegicus [4]", "result": "Dose-dependent effect"}, {"measurement": "Activity", "setting": "Rattus norvegicus [5]", "result": "Active"}]}, {"smiles": "COc1cc2nc(N3CCN(C(=O)c4ccco4)CC3)nc(N)c2cc1OC", "note": "[PRAZOSIN]", "values": [{"measurement": "Activity", "setting": "Rattus norvegicus [6]", "result": 31.4, "unit": "mmHg"}]}, {"smiles": "COC(=O)C1=C(C)NC(C)=C(C(=O)OC)C1c1ccccc1[N+](=O)[O-]", "note": "[NIFEDIPINE]", "values": [{"measurement": "Activity", "setting": "Rattus norvegicus [7]", "result": 1.28, "unit": "pmol/mL"}, {"measurement": "Activity", "setting": "Rattus norvegicus [8]", "result": 34.1, "unit": "mmHg"}, {"measurement": "Activity", "setting": "Rattus norvegicus [9]", "result": 1.12, "unit": "pmol/mL"}, {"measurement": "Activity", "setting": "Rattus norvegicus [10]", "result": 1.62, "unit": "pmol/mL"}, {"measurement": "Activity", "setting": "Rattus norvegicus [11]", "result": 168.4, "unit": "mmHg"}, {"measurement": "Activity", "setting": "Rattus norvegicus [12]", "result": 143.8, "unit": "mmHg"}, {"measurement": "Activity", "setting": "Rattus norvegicus [2]", "result": 10.8, "unit": "mmHg"}, {"measurement": "Activity", "setting": "Rattus norvegicus [13]", "result": 1.49, "unit": "pmol/mL"}, {"measurement": "Activity", "setting": "Rattus norvegicus [14]", "result": 2.04, "unit": "pmol/mL"}, {"measurement": "Activity", "setting": "Rattus norvegicus [15]", "result": 1.76, "unit": "pmol/mL"}, {"measurement": "Activity", "setting": "Rattus norvegicus [16]", "result": 14.3, "unit": "mmHg"}, {"measurement": "Activity", "setting": "Rattus norvegicus [17]", "result": 110.4, "unit": "mmHg"}, {"measurement": "Activity", "setting": "Rattus norvegicus [18]", "result": 132.4, "unit": "mmHg"}, {"measurement": "Activity", "setting": "Rattus norvegicus [19]", "result": 2.37, "unit": "pmol/mL"}, {"measurement": "Activity", "setting": "Rattus norvegicus [20]", "result": 29.8, "unit": "mmHg"}, {"measurement": "Activity", "setting": "Rattus norvegicus [21]", "result": 2.04, "unit": "pmol/mL"}, {"measurement": "Activity", "setting": "Rattus norvegicus [22]", "result": 17.1, "unit": "mmHg"}, {"measurement": "Activity", "setting": "Rattus norvegicus [23]", "result": 118.7, "unit": "mmHg"}, {"measurement": "Activity", "setting": "Rattus norvegicus [24]", "result": 23.6, "unit": "mmHg"}, {"measurement": "Activity", "setting": "Rattus norvegicus [25]", "result": 161.1, "unit": "mmHg"}, {"measurement": "Activity", "setting": "Rattus norvegicus [26]", "result": 140.9, "unit": "mmHg"}, {"measurement": "Activity", "setting": "Rattus norvegicus [27]", "result": 151.2, "unit": "mmHg"}, {"measurement": "Activity", "setting": "Rattus norvegicus [28]", "result": 36.3, "unit": "mmHg"}]}]}
